Active and inactive are the calls of the source.
What was measured:
[1] = Selectivity of mouse CB2 receptor over rat CB1 receptor
Procedure, shortened: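 Ratio of Ki values from [3H]CP55,940 displacement using rat brain synaptosomal membranes (CB1) and mouse spleen membranes (CB2). Both incubated 1 h at 30 °C in TME with 0.1% BSA. IC50 from three independent experiments converted to Ki by Cheng–Prusoff.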

Cannabinoid receptor 2 = Cannabinoid receptor 2 (Mus musculus, UniProt P47936); assay: Displacement of [3H]CP-55940 from CB2 receptor in mouse spleen membranes; type: cell membranes, Membrane
Procedure, shortened: (§1)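 Competitive displacement of [3H]CP55,940 (3.08 nM) from rat forebrain synaptosomal membranes (CB1) or frozen mouse spleen membranes (CB2), 40–50 µg protein. Test ligand at eight concentrations in DMSO. Incubation 1 h at 30 °C in TME buffer (25 mM Tris, 5 mM MgCl2, 1 mM EDTA) with 0.1% BSA. Nonspecific binding defined with 200 nM CP55,940. Bound ligand separated by rapid filtration and read by scintillation counting. Data from three independent experiments fitted by four-parameter logistic to give IC50, converted to Ki by Cheng–Prusoff.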

[2] = target: Cannabinoid receptor 2 (Mus musculus) (UniProt P47936); assay: Agonist activity at CB2 receptor in mouse spleen membranes at 1 uM after 2 hrs by [35S]GTP-gamma-S binding assay; type: functional, cell membranes; settings: Membrane
Procedure, shortened: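 Mouse spleen lysed in a cell disruption bomb, centrifuged at 1000 g then 175000 g, and resuspended in TME with 0.1% BSA. Membranes (24–40 µg) incubated 2 h at 30 °C with test compound at 1 µM, 30 µM GDP and 0.05 nM [35S]GTPγS. Nonspecific binding defined with 10 µM unlabeled GTPγS. Bound label measured after GF/B filtration by scintillation counting. Reported with standard deviations.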

Cannabinoid receptor 1 = Cannabinoid receptor 1 (Rattus norvegicus, UniProt P20272); assay: Displacement of [3H]CP-55940 from CB1 receptor in rat brain synaptosomes; type: subcellular
Procedure, shortened: as §1, with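 “Test” for “Competitive displacement of [3H]CP55,940 (3.08 nM) from rat forebrain synaptosomal membranes (CB1) or frozen mouse spleen membranes (CB2), 40–50 µg protein. Test”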

Rattus norvegicus [3] = assay: Antinociceptive activity in sc dosed Sprague-Dawley rat assessed as paw withdrawal latency to radiant heat after 20 mins; type: functional
Procedure, shortened: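 Male Sprague–Dawley rats, 200–300 g. Drug in DMSO, 50 µL, injected subcutaneously into the plantar hindpaw 20 min before testing. […] A50 (dose giving 50% MPE) taken from dose–response curves by Tallarida–Murray. n=6 per group, mean ± SEM.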

[4] = target: Cannabinoid receptor 2 (Mus musculus) (UniProt P47936); assay: Agonist activity at CB2 receptor in mouse spleen membranes assessed as inhibition of forskolin-stimulated cAMP production; type: functional, cell membranes; settings: Membrane
Rattus norvegicus [5] = assay: Neurotoxicity in Sprague-Dawley rat assessed as ambulation on rotarod apparatus at 3.3 mg/kg, ip after 15 mins; type: toxicity, organism-based; design: dose 3.3 mg/kg, route intraperitoneal; settings: in vivo, 0.25 h
Procedure, shortened: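 Rats trained to stay 180 s on a rotarod at 10 rpm. Drug given i.p. at 3.3 mg/kg. Time to fall recorded 15 min after dosing, with a 180 s cutoff; comparison is to vehicle baseline.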

Cannabinoid receptor 1, sequence (P20272 whole entry): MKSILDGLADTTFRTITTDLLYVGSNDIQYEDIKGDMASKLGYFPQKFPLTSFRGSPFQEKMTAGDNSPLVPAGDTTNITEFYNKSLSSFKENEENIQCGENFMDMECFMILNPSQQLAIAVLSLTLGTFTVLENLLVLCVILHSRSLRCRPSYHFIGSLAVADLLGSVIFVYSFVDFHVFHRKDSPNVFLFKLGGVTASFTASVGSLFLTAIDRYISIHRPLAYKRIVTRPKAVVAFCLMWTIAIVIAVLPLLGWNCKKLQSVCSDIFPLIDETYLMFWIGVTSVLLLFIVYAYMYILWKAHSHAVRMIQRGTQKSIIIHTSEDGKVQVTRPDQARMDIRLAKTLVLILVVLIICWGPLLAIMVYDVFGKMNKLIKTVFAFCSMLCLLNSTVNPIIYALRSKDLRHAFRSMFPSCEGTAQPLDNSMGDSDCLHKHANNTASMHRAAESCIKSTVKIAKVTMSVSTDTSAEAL
Cannabinoid receptor 2, sequence (P47936 whole entry): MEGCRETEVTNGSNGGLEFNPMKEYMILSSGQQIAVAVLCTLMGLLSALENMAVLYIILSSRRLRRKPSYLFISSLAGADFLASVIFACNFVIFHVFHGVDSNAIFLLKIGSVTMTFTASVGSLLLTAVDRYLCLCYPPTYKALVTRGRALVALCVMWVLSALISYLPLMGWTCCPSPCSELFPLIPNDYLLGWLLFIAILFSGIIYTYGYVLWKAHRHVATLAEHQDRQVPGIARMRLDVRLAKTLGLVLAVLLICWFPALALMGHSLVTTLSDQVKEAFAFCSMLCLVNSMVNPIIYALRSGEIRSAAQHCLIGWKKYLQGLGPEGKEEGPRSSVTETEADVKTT
Cannabinoid receptor 2 (Mus musculus), sequence (P47936 whole entry): as above

SMILES: CCCCCCC(C)(C)c1cc(O)c2c(c1)OC(C)(C)c1ccc(OC)cc1-2
- Ratio Ki [1]: 0.92
- Ki (Cannabinoid receptor 2): 5.9 nM
- Activity [2]: 42%
- Ki (Cannabinoid receptor 1): 5.4 nM

SMILES: Cc1c(C(=O)c2cccc3ccccc23)c2cccc3c2n1[C@H](CN1CCOCC1)CO3
- Activity [2]: 56%

SMILES: CCCCCCC(C)(C)c1cc(O)c2c(c1)oc(=O)c1ccc(O)cc12
- A50 (Rattus norvegicus [3]): 4.5 mg/kg
- Activity [4]: Active
- Ratio Ki [1]: 490
- Activity (Rattus norvegicus [5]): Non-toxic
- Ki (Cannabinoid receptor 2): 0.82 nM
- Activity [2]: 55%
- Ki (Cannabinoid receptor 1): 400 nM

SMILES: CCCCCCC(C)(C)c1cc(O)c2c(c1)OC(C)(C)c1ccc(C)cc1-2
- Ratio Ki [1]: 0.86
- Ki (Cannabinoid receptor 2): 1.1 nM
- Ki (Cannabinoid receptor 1): 0.95 nM

SMILES: CCCCCCC(C)(C)c1cc(O)c2c(c1)oc(=O)c1ccc(C)cc12
- Ki (Cannabinoid receptor 2): 3.1 nM
- Ki (Cannabinoid receptor 1): 39 nM

SMILES: CCCCCCC(C)(C)c1cc(O)c2c(c1)oc(=O)c1ccc(OC)cc12
- A50 (Rattus norvegicus [3]): 1.6 mg/kg
- Activity [4]: Active
- Ratio Ki [1]: 54
- Ki (Cannabinoid receptor 2): 6.7 nM
- Activity [2]: 50%
- Ki (Cannabinoid receptor 1): 360 nM

SMILES: CCCCCCC(C)(C)c1cc(O)c2c(c1)OC(C)(C)c1ccc(O)cc1-2
- Ratio Ki [1]: 0.54
- Ki (Cannabinoid receptor 2): 4.8 nM

Reference: ChEMBL document CHEMBL1138340, “Cannabilactones: a novel class of CB2 selective agonists with peripheral analgesic activity” (J Med Chem, 2007)
